The values that follow come from ChEMBL document CHEMBL4393737, “Synthesis of quinoline derivatives as diabetic II inhibitors and molecular docking studies” (Bioorg Med Chem, 2019).

A short description of assay [1]: Inhibition of Saccharomyces cerevisiae alpha-glucosidase using para-nitrophenyl-alpha-D-glucopyranoside as substrate preincubated for 5 mins followed by substrate addition and measured after 5 mins. In a few lines: (§1)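 Baker's yeast α-glucosidase (EC 3.2.1.20) in 100 mM phosphate buffer, pH 6.8. Compounds came from 5 mg/mL DMSO stocks and were incubated with enzyme for 5 min. p-Nitrophenyl-α-D-glucopyranoside (5 mM solution) was then added and incubated for 5 min, and absorbance read at 405 nm. Blanks with buffer in place of substrate gave background; acarbose served as positive control.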

The subject of the next assay is Saccharomyces cerevisiae. Description: Inhibition of Saccharomyces cerevisiae alpha-glucosidase using para-nitrophenyl-alpha-D-glucopyranoside as substrate preincubated for 5 mins followed by substrate addition and measured after 5 mins relative to control. More on the design: concentration or dose not given beside the values. A digest of the protocol:
as §1

Some results are limits rather than exact numbers.

`COc1ccc(/C=N\NC(=O)c2ccc3ncccc3c2)c(O)c1`: the IC50 in assay [1] (read-out: IC50) stood at 21.6 µM.
Same read-out and setting: in the case of `O=C(N/N=C\c1cccc(F)c1)c1ccc2ncccc2c1` it was 48.2 µM; in that of `O=C(N/N=C\c1cccc(O)c1O)c1ccc2ncccc2c1`, 9.4 µM.
The same measure, in the same setting: in the case of `O=C(N/N=C\c1cc(O)ccc1O)c1ccc2ncccc2c1` it was 12.4 µM; in that of `O=C(N/N=C\c1ccc(F)cc1)c1ccc2ncccc2c1`, 28.9 µM.
As for `COc1ccc(/C=N\NC(=O)c2ccc3ncccc3c2)cc1OC`, the inhibition with Saccharomyces cerevisiae is below 50%. Also, in assay [1], the IC50 result is on record as “Not Active”.
As for `O=C(N/N=C\c1cccc(O)c1)c1ccc2ncccc2c1`, the IC50 in assay [1] (read-out: IC50) was determined as 48.5 µM.
On the same count and under the same terms, in the case of `O=C(N/N=C\c1ccc(O)cc1O)c1ccc2ncccc2c1` it was 14.1 µM; in that of `O=C(N/N=C\c1ccccn1)c1ccc2ncccc2c1`, 38.4 µM.
For `COc1ccc(/C=N\NC(=O)c2ccc3ncccc3c2)cc1`, in the assay with Saccharomyces cerevisiae, the inhibition was below 50%. The IC50 result in assay [1] is listed as “Not Active”.
For the compound `O=C(N/N=C\c1ccccc1O)c1ccc2ncccc2c1`, the IC50 in assay [1] (read-out: IC50) was found to be 13.2 µM.
In the case of `O=C(N/N=C\c1cccc([N+](=O)[O-])c1)c1ccc2ncccc2c1`, in the assay with Saccharomyces cerevisiae, the inhibition is below 50%. Further, the IC50 entry in assay [1] is “Not Active”.
For `O=C(N/N=C\c1cccnc1)c1ccc2ncccc2c1`, in that order: below 50% and “Not Active”.
In the case of `O=C(N/N=C\c1cccs1)c1ccc2ncccc2c1`, in assay [1] (read-out: IC50), the 50% inhibitory concentration (IC50) was 35.7 µM.
As to `O=C(N/N=C\c1ccccc1[N+](=O)[O-])c1ccc2ncccc2c1`, the IC50 in assay [1] (read-out: IC50) amounted to 37.6 µM.
As for `O=C(N/N=C\c1ccncc1)c1ccc2ncccc2c1`, the inhibition in the assay on Saccharomyces cerevisiae is below 50%. In addition, in assay [1], the IC50 result is recorded as “Not Active”.
`O=C(N/N=C\c1ccco1)c1ccc2ncccc2c1`: in assay [1] (read-out: IC50), the IC50 worked out at 28.6 µM.
For the compound `O=C(N/N=C\c1ccccc1F)c1ccc2ncccc2c1`, the IC50 in assay [1] (read-out: IC50) turned out to be 7.4 µM.
Take `O=C(N/N=C\c1ccc(O)cc1)c1ccc2ncccc2c1`: the IC50 in assay [1] (read-out: IC50) is 23.5 µM.
On to `Cc1cccc(C)c1/C=N\NC(=O)c1ccc2ncccc2c1`, for which the inhibition with Saccharomyces cerevisiae was below 50%. Moreover, the IC50 result in assay [1] is reported as “Not Active”.
Take `COc1ccc(O)c(/C=N\NC(=O)c2ccc3ncccc3c2)c1`: the IC50 in assay [1] (read-out: IC50) is 18.4 µM.
Take `O=C(N/N=C\c1ccc(O)c(O)c1)c1ccc2ncccc2c1`: the IC50 in assay [1] (read-out: IC50) turned out to be 6.2 µM.
With `O=C(N/N=C\c1ccc([N+](=O)[O-])cc1)c1ccc2ncccc2c1`, the inhibition in the assay on Saccharomyces cerevisiae is below 50%. The IC50 entry in assay [1] is listed as “Not Active”.
`COc1cccc(/C=N\NC(=O)c2ccc3ncccc3c2)c1`: the inhibition in the assay with Saccharomyces cerevisiae was below 50%. Moreover, in assay [1], the IC50 result is “Not Active”.
For the compound `COc1ccc(/C=N\NC(=O)c2ccc3ncccc3c2)cc1O`, the IC50 in assay [1] (read-out: IC50) is 14.4 µM.
